Measurements: publication PMC6492960 (Oncoimmunology, 2019)

How the values were obtained:
[1] = tested on: splenocytes of immunised HLA-DR4 transgenic mice; assay: Epitope mapping, HLA-DR4 transgenic mice; type: cell-based, mouse; conditions: Supplementary Figure 3
[2] = tested on: TCR α and β chain CDR3 of CD4+ CFSE^high and CFSE^low cells; assay: TCR α and β CDR3 repertoire diversity of sorted CD4+ CFSE high/low cells; parameters: species or system human; conditions: for Diversity Index (D50) TRA / Diversity Index (D50) TRB: day 10, non-normalised
Procedure, shortened: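 CD25-depleted human PBMCs were labelled with 5µM CFSE for 5 min at room temperature and cultured at 1.5-2x10^6/ml with 10μg/ml citrullinated peptide or vehicle. On day 10 they were stained for CD4/CD8 and sorted into CD4+ CFSEhigh and CFSElow populations. RNA then went through RT-PCR, ARM-PCR with human TCR α/β primers, and NGS bulk sequencing. D50 is the percentage of clones accounting for the cumulative 50% of CDR3 counts.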

[3] = tested on: splenocytes of immunised HLA-DP4 transgenic mice (IFNγ); type: cell-based, mouse; conditions: anti-CD4 20 µg/ml, 15 min prior to peptide
Procedure, shortened: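 HLA-A2.1/HLA-DP4/hCD4 transgenic mice (8–12 weeks) immunised s.c. at tail base on days 0, 7 and 14 with 25 µg peptide in PBS emulsified with CpG ODN 1826 and MPLA (5 µg each). Spleens taken day 20. Splenocytes (5 × 10^5/well) given anti-CD4 GK1.5 before 10µg/ml peptide; quadruplicate wells, 40 h, 37°C, 5% CO2. LPS positive control. Spots counted automatically.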

[4] = tested on: HLA-DP4; conditions: cited from earlier work
[5] = molecular target: HLA-DP4 (HLA-DPA*0103 α chain / HLA-DPB*0401 β chain) (human); assay: ELISA
[6] = donor BD0011, CD4+ CFSE^High (non-proliferating)
[7] = donor BD0011, CD4+ CFSE^Low (proliferating)
[8] = donor BD0008, CD4+ CFSE^High (non-proliferating)
[9] = donor BD0008, CD4+ CFSE^Low (proliferating)

Substance: FSSLNL-cit-ETNLDSL [Vimentin 418-431 cit]
- shorter epitope mapping in HLA-DR4 transgenic mice [1]: consistent with findings in the HLA-DR4 transgenic mice mapping shorter peptide sequences

Substance: LPNFSSLNL-cit-ETNLDSLPL [Vimentin 415-433 cit]
- Diversity Index (D50) TRA [2, 6]: 9.9
- Diversity Index (D50) TRB [2, 6]: 5.9
- Diversity Index (D50) TRA [2, 7]: 0.7
- Diversity Index (D50) TRB [2, 7]: 0.5
- TCR clonality of responding CD4 T cells ([2]; donor BD0011, compared with non-proliferating CD4 population): a bias of TCR Vβ and Vα sequences among CD4+ proliferating cells (CFSE^low)
- IFNγ ELISpot response in presence of CD4 blocking antibody [3]: Responses were lost

Substance: LQYM-cit-ADQAAGGLR [collagen II]
- binding to HLA-DP4 (literature) [4]: not to bind to HLA-DP4

Substance: NQDFTN-cit-INKLKNS [fibrinogen]
- binding to HLA-DP4 (literature) [4]: not to bind to HLA-DP4

Substance: VIGMDVAASEFF-cit-SG [Enolase 241-255 cit]
- shorter epitope mapping in HLA-DR4 transgenic mice [1]: consistent with findings in the HLA-DR4 transgenic mice mapping shorter peptide sequences

Substance: VIGMDVAASEFF-cit-SGKYDLD [Enolase 241-260 cit]
- IFNγ ELISpot response in presence of CD4 blocking antibody [3]: Responses were lost

Substance: cit-SYVTTST-cit-TYSLGS [Vimentin 28-42 cit]
- shorter epitope mapping in HLA-DR4 transgenic mice [1]: consistent with findings in the HLA-DR4 transgenic mice mapping shorter peptide sequences

Substance: cit-SYVTTST-cit-TYSLGSAL-cit-PSTS [Vimentin 28-49 cit]
- Diversity Index (D50) TRA [2, 8]: 12.8
- Diversity Index (D50) TRB [2, 8]: 17
- Diversity Index (D50) TRA [2, 9]: 0.4
- Diversity Index (D50) TRB [2, 9]: 0.2
- TCR clonality of responding CD4 T cells ([2]; donor BD0008, compared with non-proliferating CD4 population): a bias of TCR Vβ and Vα sequences among CD4+ proliferating cells (CFSE^low)
- IFNγ ELISpot response in presence of CD4 blocking antibody [3]: Responses were lost

Substance: non-biotinylated Hepatitis B surface antigen aa 181–193 peptide
- percent inhibition of the binding of the biotinylated Hepatitis B peptide [5]: 50%
